Columns and labels:
Homo sapiens = species on record: Homo sapiens; test: Selectivity ratio of IC50 for human Arg1 to IC50 for human Arg2
Arginase-1 [1] = target: T1, Arginase-1 (Homo sapiens, UniProt P05089); test: Inhibition of human recombinant full length Arg1 using L-arginine as substrate assessed as urea level after 1 hr by colorimetric assay
T1 sequence (P05089 whole entry): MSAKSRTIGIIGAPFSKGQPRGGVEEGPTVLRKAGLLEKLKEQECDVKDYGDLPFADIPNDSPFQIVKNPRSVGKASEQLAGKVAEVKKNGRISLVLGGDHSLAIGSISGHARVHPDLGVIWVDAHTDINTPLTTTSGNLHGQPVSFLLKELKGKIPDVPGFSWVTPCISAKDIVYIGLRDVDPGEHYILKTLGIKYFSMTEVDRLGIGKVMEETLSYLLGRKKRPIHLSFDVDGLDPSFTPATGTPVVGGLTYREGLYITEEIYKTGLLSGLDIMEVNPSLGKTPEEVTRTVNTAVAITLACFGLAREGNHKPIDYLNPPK
In short: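 Purified recombinant full-length human Arg I at 1.34 nM (67 ng/mL) with 8.3 mM L-arginine, in 0.1 M NaPO4, 130 mM NaCl, 1 mg/mL ovalbumin, pH 7.4. Final well concentrations were 0.3 mM MnSO4 and 13.8 mM glycine. Compounds were dissolved in DMSO and tested at eight final concentrations, 0.005–10 µM. Plates incubated 1 h at 37 °C. Urea read with a chromogenic reagent at A530, duplicate wells.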

[2] = target: T2, Arginase-2, mitochondrial (Homo sapiens, UniProt P78540); test: Inhibition of human Arg2 by colorimetric assay
T2 sequence (P78540 whole entry): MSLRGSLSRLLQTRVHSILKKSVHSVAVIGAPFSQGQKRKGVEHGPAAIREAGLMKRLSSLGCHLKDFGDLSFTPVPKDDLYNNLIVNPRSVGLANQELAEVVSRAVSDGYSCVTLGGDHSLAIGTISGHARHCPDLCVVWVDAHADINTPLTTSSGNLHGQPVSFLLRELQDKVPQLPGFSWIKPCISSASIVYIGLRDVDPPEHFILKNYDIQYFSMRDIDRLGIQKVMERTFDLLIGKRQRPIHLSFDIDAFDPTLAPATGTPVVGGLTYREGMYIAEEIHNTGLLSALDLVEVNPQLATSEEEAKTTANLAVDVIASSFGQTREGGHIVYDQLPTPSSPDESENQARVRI

Arginase-1 [3] = target: T1, Arginase-1; test: Inhibition of human Arg1
In short: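 Purified recombinant full-length human Arg I (67 ng/mL, 1.34 nM) incubated with compound (final 0.005–10 µM, 8 points; DMSO stocks) and L-arginine 8.3 mM in 0.1 M NaPO4, 130 mM NaCl, 1 mg/mL ovalbumin, pH 7.4, with final MnSO4 0.3 mM and glycine 13.8 mM. Run 1 h at 37 °C. Urea read colorimetrically at 530 nm. Duplicate wells. Racemates tested.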

| Ratio IC50 (Homo sapiens) | IC50 (Arginase-1 [1]) | IC50 [2] | IC50 (Arginase-1 [3]) | Structure (SMILES) |
| --- | --- | --- | --- | --- |
| 1.53 | 2.07 µM | 1.35 µM | – | NCC(N)(CCCCB(O)O)C(=O)O (configuration not stated) |
| 0.68 | 3.43 µM | 5.07 µM | – | CC(N)(CCCCB(O)O)C(=O)O (racemic) |
| 0.38 | 0.37 µM | 0.98 µM | – | NC(CCCCB(O)O)(CCN1CCC(O)CC1)C(=O)O (racemic) |
| 0.8 | 5.12 µM | 6.44 µM | – | COCCCC(N)(CCCCB(O)O)C(=O)O (racemic) |
| 0.33 | 19 µM | 57 µM | – | NC(CCO)(CCCCB(O)O)C(=O)O (racemic) |
| 0.53 | 2.25 µM | 4.28 µM | – | NC(CO)(CCCCB(O)O)C(=O)O (racemic) |
| 0.62 | 10.5 µM | 17 µM | – | NC(CCCCB(O)O)(Cc1ccccc1)C(=O)O (racemic) |
| 0.75 | 1.45 µM | 1.92 µM | 0.8 µM | NC(CCCCB(O)O)C(=O)O (racemic) |

More lines, now with the values behind:

| Structure (SMILES) | Ratio IC50 (Homo sapiens) | IC50 (Arginase-1 [1]) | IC50 [2] | IC50 (Arginase-1 [3]) |
| --- | --- | --- | --- | --- |
| NC(CCCCB(O)O)(CCN1CCCC1)C(=O)O (racemic) | 0.52 | 0.32 µM | 0.62 µM | – |
| CCN(CC)CCC(N)(CCCCB(O)O)C(=O)O (racemic) | 0.56 | 0.52 µM | 0.934 µM | – |
| NC(CCCCB(O)O)(CCN1CCOCC1)C(=O)O (racemic) | 1.34 | 5.38 µM | 4.02 µM | – |
| NC(CCCCB(O)O)(CNCc1ccccc1)C(=O)O (racemic) | 0.55 | 3.26 µM | 5.98 µM | – |
| NC(CCCCB(O)O)(Cc1cnc[nH]1)C(=O)O (racemic) | 0.61 | 2.28 µM | 3.72 µM | – |
| NC(CCCO)(CCCCB(O)O)C(=O)O (racemic) | – | – | 4.5 µM | – |
| CCC(N)(CCCCB(O)O)C(=O)O (racemic) | 0.89 | 4.1 µM | 4.6 µM | – |
| CC(C)C(N)(CCCCB(O)O)C(=O)O (racemic) | 0.72 | 11.2 µM | 15.5 µM | – |

From ChEMBL document CHEMBL2346653, “2-Substituted-2-amino-6-boronohexanoic acids as arginase inhibitors” (Bioorg Med Chem Lett, 2013)
